Screening data: PubChem, several laboratories
HEK293 NFkB inh: lowers PMA/ionomycin-induced NF-kB signal in HEK293 cells. 62,000 tested, 0.21% active. HEK-293 NF-kB luciferase reporter, luminescence. inhibition, % at 3 µM;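 active = inhibition above the mean of all tested compounds plus 3 SD, cut at about 40% in these data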;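 also: 0% = stimulated DMSO wells and 100% = 10 µM reference inhibitor 5653914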
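Reagent: PMA plus ionomycin mix as NF-kB-activating stimulus. Assay system: NF-kB luciferase reporter HEK-293 cells. Technique: luminescence from luciferase substrate reagent. Incubation: 1 h compound pre-incubation, 16 h PMA/ionomycin at 37 °C. Benchmarks: DMSO only as uninhibited control, 10 µM reference inhibitor as full inhibition. Repeats: tested once.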
PLK1 kinase inh: inhibitors of human PLK1 kinase. P53350. recombinant PLK1 kinase, TR-FRET peptide phosphorylation. inhibition, % at 10 µM. 97,000 tested, 0.53% active. AID 619;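 active = inhibition of 50% or more in the single-concentration screen; inactive = inhibition below 50%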;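 also: 0% = DMSO max control and 100% = H-89 dihydrochloride min control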
Target sequence (P53350 whole entry, looked up): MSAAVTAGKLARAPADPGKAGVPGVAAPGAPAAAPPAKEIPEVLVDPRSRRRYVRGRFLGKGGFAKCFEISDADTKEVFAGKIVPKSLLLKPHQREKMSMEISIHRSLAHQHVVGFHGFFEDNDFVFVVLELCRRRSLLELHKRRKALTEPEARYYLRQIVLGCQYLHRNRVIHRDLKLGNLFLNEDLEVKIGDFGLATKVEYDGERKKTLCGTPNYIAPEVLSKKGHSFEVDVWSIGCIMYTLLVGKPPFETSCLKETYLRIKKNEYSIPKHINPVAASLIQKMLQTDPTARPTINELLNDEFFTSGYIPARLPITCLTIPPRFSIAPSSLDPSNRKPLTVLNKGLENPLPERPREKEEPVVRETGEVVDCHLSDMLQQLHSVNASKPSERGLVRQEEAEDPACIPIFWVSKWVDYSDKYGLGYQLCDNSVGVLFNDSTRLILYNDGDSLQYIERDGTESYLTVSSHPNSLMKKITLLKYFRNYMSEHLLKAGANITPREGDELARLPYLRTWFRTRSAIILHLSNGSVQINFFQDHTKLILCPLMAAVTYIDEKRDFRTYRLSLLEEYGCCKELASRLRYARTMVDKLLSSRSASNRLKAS
Plk1 PBD FP: Plk1 (human) PBD binding inhibition; P53350; AID 693; inhibition, %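 (tested at about 20 µM)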; Plk1 PBD phosphopeptide binding, fluorescence polarization; 97,000 tested, 0.13% active; in the data active = inhibition above about 34%, passing the limit was not always enough
PTK2B oligo ant: antagonists of human Pyk2 oligomerization | Q293 cells, Pyk2 FERM NanoBiT luminescence; active compounds read low | z-score (the deposit names both 25 µM and 10 µM) | 99,000 tested, 0.83% active | AID 1347419;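 active = Z-score of -3 or lower, scaled per plate to the spread of control and sample wells; inactive = z-score above -3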;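 also: negative z-score means lost luminescence so less FERM oligomerization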
HePTP inhibitor: human HePTP phosphatase inhibition. 110,000 tested, 0.64% active. recombinant HePTP phosphatase activity, OD absorbance. inhibition, % at 20 µM; in the data active = inhibition above about 50%;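 also: plate controls were vehicle for no effect and reference inhibitor for full effect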
AP ELISA ortho: alternative pathway complement inhibition, orthogonal assay; Human serum alternative complement pathway, LPS-coated ELISA, C3 deposition; tested in compound mixtures; inhibition, % at 5 µM; 62,000 tested, 0.08% active;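 active = inhibition above 30% in each of the two pooled mixtures holding the compound, so the lower value exceeds 30%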;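 also: 0% = serum in Mg-EGTA without compound and 100% = EDTA serum blank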
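Medium: diluted human serum in Mg2+-EGTA GVB++. Assay system: human serum complement alternative pathway, C3 deposition onto LPS. Also added: Plate-bound LPS. Technique: Anti-C3 ELISA, OD 450 nm. Measure: percent inhibition. Incubation: 1 h at 37 °C. Dosing: 5 µM each compound, pools of ten, 50 µM per pool.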
* = called active by the depositor; . = not tested or not shown. Rows were chosen to be rich in hits. Some 1.5% of all compounds tested hit in one or more screens of this group.

SMILES	HEK293 NFkB inh	PLK1 kinase inh	Plk1 PBD FP	PTK2B oligo ant	HePTP inhibitor	AP ELISA ortho
CNC(=O)c1ccccc1NC(=O)c1cccc(S(=O)(=O)N2CCC(C)CC2)c1	-6	.	.	-3.5*	-6	-11
COC(=O)c1c(C)oc2ccc(OC(=O)c3ccc(Br)cc3)cc12	.	.	.	.	104*	.
CCCCOc1cccc(C(=O)Nc2ccc(CC)cc2)c1	.	.	.	.	2	.
CCCCOC(=O)C1[C@H]2C(=O)N(c3ccccc3CC)C[C@]23C=C[C@H]1O3 (some centres undefined)	19	-6	-24	-0.77	3	7
CCOc1cc(OCC)cc(C(=O)Nc2ccc(O)c(-c3nc4cc(C)c(C)cc4o3)c2)c1	.	.	.	.	-1	.
CN(C)CC(Oc1ccc(Cl)cc1)C(=O)O (centres undefined)	.	.	.	.	12	.
O=C(Nc1cccc(-c2nnc(-c3ccccc3)o2)c1)c1ccc(Br)o1	13	-1	6	-3.1*	7	14
CC(=O)C1=C(O)C(=O)N(Cc2cccnc2)C1c1ccc(Cl)cc1Cl (centres undefined)	19	-5	-19	0.36	-2	-14
N#C/C(=C\c1ccc(F)cc1)c1nn(CCO)c(N)c1C#N	.	.	.	.	-6	.
CCOc1ccc(NC(=O)C2CCN(C(=O)NC3CCCCC3)CC2)cc1	.	52*	-7	0.76	.	.
CCOc1ccccc1NC(=O)c1cccc(NC(=O)c2ccco2)c1	42*	-15	6	-0.58	-1	3
O=C(CSc1nc(-c2ccco2)cc(C(F)(F)F)n1)Nc1ccc2c(c1)CCC2	35	-13	1	2	-1	2
C=C(C)COc1ccc(-c2nc(N)ncc2Oc2ccc(OC)cc2)c(O)c1	29	-86	2	-4.7*	2	23
Cc1oc(-c2cccc(Cl)c2)nc1CN1CCCC(C(=O)NC(C)c2ccc3c(c2)OCCO3)C1 (centres undefined)	23	56*	4	.	11	12
COC(=O)c1sc2ccccc2c1N	3	.	.	.	4	10
COc1nsnc1NS(=O)(=O)c1ccc(NC(=S)NC(=O)c2sc3cc(F)ccc3c2Cl)cc1	.	.	.	.	102*	.
O=C(COc1ccc(Cl)cc1)NNC(=O)C(=O)NCCO	.	.	.	.	9	.
C=CCN1C(=O)/C(=C\c2ccc(-c3ccccc3[N+](=O)[O-])o2)C(=O)NC1=S	.	.	.	.	15	.
CC1=C(C#N)c2nc(N)c(C#N)c(C)c2/C1=C/c1ccc(-c2cccc(C(=O)O)c2)o1	.	.	.	.	103*	.
O=C1NC(=S)N(c2cccc(Cl)c2)C(=O)/C1=C\c1ccc(N2CCCC2)cc1	.	.	.	.	16	.
CC1(C)CC(NC(=O)c2cccc(Cl)c2)CC(C)(C)N1	.	.	.	.	102*	.
O=C(Nc1nccs1)C1Cc2ccccc2CN1S(=O)(=O)c1ccc(F)cc1 (centres undefined)	.	-7	-8	-1.7	.	.
CC1=C(C(=O)OC(C)C)C(c2ccncc2)n2ncnc2N1 (centres undefined)	-13	-10	21	0.54	8	13
CCN1C(=O)/C(=C\c2ccc(Br)cc2)SC1=S	.	.	.	.	-10	.
N#CC1=C(N)NC(SCC(=O)c2ccc(Cl)cc2)=C(C#N)C12CCCC2	.	-9	17	-0.73	104*	.
SMILES	HEK293 NFkB inh	PLK1 kinase inh	Plk1 PBD FP	PTK2B oligo ant	HePTP inhibitor	AP ELISA ortho
Cc1ccc(C(=O)CC2(O)C(=O)N(C)c3ccccc32)o1 (centres undefined)	10	63*	10	.	6	11
COC(=O)c1c(-c2ccc(C)c(C)c2)csc1N	.	.	.	.	104*	.
O=C(/C=C/c1ccco1)NCCCCNC(=O)/C=C/c1ccco1	.	.	.	.	103*	.
NC(=S)n1[nH]c(-c2ccc([N+](=O)[O-])cc2)c(N=Nc2ccc(O)cc2)c1=O	.	4	-12	-3.6*	.	.
FC(F)(F)c1nc(-c2cccs2)ncc1-c1nnnn1-c1ccc(Cl)cc1	.	-5	3	-3.1*	.	.
COc1ccc(S(=O)(=O)Nc2ccc(C(F)(F)F)cc2)cc1OC	14	-7	3	-3.4*	4	1
O=C(N/N=C/c1ccc([N+](=O)[O-])o1)c1ccc(O)cc1	.	.	.	.	102*	.
Nc1ccc(C(O)(C(F)(F)F)C(F)(F)F)cc1	.	-10	14	-2.2	.	.
O=C1CN(C(=O)COc2ccccc2)CCN1	10	61*	-4	.	6	19
CC(=O)NC1=NC(=O)/C(=C\c2ccc(I)o2)S1	.	.	.	.	102*	.
CCc1nc2n[nH]c(N)c2c2c1CCCC2	.	47	-8	-0.7	0	.
CN(C(=O)c1cccc(Nc2ccc(-c3ccc4c(c3)OCCO4)nn2)c1)C1CCCCC1	.	-5	-10	-3.6*	.	.
